Experimental data pooled from the literature.
Target: Dual specificity protein kinase CLK1 (CLK1, Homo sapiens, UniProt P49759)

C#Cc1n[nH]c2c(-c3cn([C@@H](C)c4ccccn4)c(=O)[nH]c3=O)cc(F)cc12
inhibition (enzyme activity; inhibitor; 0.1 µM): 4.1%

Cn1cncc1[C@@](O)(COc1ccc(C#N)cc1-c1ccc(OC(F)(F)F)cc1)c1ccc(C#N)cc1
remaining binding (cell-free assay; competition with immobilised ligand; 1 µM): 100%

Cn1cc(-c2cc(F)cc(N3CCn4c(cc5c4CCCC5)C3=O)c2CO)cc(Nc2ccc(N3CCN(C4COC4)CC3)cn2)c1=O
inhibition (enzyme activity; inhibitor; 0.1 µM): 11%

Cc1nn(C)cc1-c1nc2c(N3CCN(Cc4ccc(Cl)cc4)CC3)c(Cl)cnc2[nH]1
remaining binding (binding; competition with immobilised ligand; 1 µM): 63%

O=c1[nH]c2ccccc2n1C1CCN(Cc2ccc(-c3[nH]c4cc5ncnc5cc4nc3-c3ccccc3)cc2)CC1
remaining signal (cell-free assay; 0.5 µM): 109%

COc1cc(Nc2ncc(F)c(Nc3ccc4c(n3)NC(=O)C(C)(C)O4)n2)cc(OC)c1OC
inhibition (binding; competition with immobilised ligand; 10 µM): 92%

Nc1ncc(-c2nc(N3CCOCC3)nc(N3CCOCC3)n2)c(C(F)F)n1
remaining binding (binding; competition with immobilised ligand; 10 µM): 58%

CC(C)(C)c1cc(C=C(C#N)C#N)cc(Br)c1O
remaining activity (enzyme activity; inhibitor; 0.5 µM): 112%

COc1ncccc1-c1cnn2ccc(N3CCN(C(=O)OC(C)C)CC3)nc12
remaining binding (binding; competition with immobilised ligand; 1 µM): 81%
